For data set [1], the target named is T1, Amine oxidase [flavin-containing] B (Homo sapiens, UniProt P27338).
T1 sequence (P27338 whole entry): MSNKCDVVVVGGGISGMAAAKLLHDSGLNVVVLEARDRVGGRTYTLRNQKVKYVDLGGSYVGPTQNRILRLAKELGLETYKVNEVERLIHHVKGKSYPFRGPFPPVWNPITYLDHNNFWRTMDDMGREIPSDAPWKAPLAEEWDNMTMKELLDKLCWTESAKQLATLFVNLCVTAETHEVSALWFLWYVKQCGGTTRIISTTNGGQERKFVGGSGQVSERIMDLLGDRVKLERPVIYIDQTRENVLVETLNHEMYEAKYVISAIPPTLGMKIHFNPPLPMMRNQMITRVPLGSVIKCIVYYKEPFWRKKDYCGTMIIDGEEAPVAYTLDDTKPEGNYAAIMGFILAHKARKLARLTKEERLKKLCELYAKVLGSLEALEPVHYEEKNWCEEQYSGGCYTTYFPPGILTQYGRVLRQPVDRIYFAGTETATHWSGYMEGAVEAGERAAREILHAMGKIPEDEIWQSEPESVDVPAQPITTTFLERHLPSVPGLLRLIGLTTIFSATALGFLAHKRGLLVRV
The experiment in a line: Inhibition of human recombinant MAO-B expressed in BTI-TN-5B1-4 cells assessed as H2O2 production using para-tyramine substrate by fluorimetric method. Type of data set: cell-based.

In data set [2] the target is T2, Amine oxidase [flavin-containing] A (Homo sapiens, UniProt P21397).
T2 sequence (P21397 whole entry): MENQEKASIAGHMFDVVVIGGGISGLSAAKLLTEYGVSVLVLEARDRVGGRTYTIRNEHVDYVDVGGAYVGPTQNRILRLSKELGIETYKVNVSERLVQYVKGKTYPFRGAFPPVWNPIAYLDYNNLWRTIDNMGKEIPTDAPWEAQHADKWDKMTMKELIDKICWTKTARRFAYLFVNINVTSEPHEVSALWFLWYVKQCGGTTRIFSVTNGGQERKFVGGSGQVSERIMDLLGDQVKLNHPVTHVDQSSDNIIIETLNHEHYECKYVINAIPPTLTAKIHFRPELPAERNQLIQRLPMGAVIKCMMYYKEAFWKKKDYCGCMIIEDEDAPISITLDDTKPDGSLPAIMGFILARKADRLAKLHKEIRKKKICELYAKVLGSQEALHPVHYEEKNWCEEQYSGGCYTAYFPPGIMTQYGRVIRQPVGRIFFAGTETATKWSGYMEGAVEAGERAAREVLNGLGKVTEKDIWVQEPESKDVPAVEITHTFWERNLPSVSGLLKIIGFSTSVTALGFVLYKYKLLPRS
Kind of data set: Inhibition of human recombinant MAO-A expressed in BTI-TN-5B1-4 cells assessed as H2O2 production using para-tyramine substrate by fluorimetric method. Type of data set: cell-based.

The species named for data set [3] is Homo sapiens. Kind of data set: Selectivity index, ratio of IC50 for human recombinant MAO-A to IC50 for human recombinant MAO-B. The method in brief: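 SI is IC50(hMAO-A)/IC50(hMAO-B), from IC50s measured by Amplex Red/HRP fluorimetry of p-tyramine-driven H2O2 with baculovirus-expressed human isoforms (mean of five experiments each). Where no MAO-A IC50 was reached, the highest concentration tested was taken as that IC50.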

Data set [4] has as its target T2, Amine oxidase [flavin-containing] A. The experiment in a line: Inhibition of human recombinant MAO-A expressed in BTI-TN-5B1-4 cells assessed as H2O2 production using para-tyramine substrate at 100 uM by fluorimetric method. Type of data set: cell-based. To be noted: bti-tn-5b1-4, 100 µM.
In data set [5] the target is T1, Amine oxidase [flavin-containing] B. Kind of data set: Inhibition of human recombinant MAO-B expressed in BTI-TN-5B1-4 cells assessed as H2O2 production using para-tyramine substrate at 100 uM by fluorimetric method. The format is cell-based. The note with it: bti-tn-5b1-4, 100 µM.

pIC50: −log10 of the molar value.

Results on twelve molecules are retold here after ChEMBL document CHEMBL1759933, “Synthesis, human monoamine oxidase inhibitory activity and molecular docking studies of 3-heteroarylcoumarin derivatives” (Eur J Med Chem, 2011).

One may read the pIC50 as the negative decadic logarithm of the IC50, by convention in mol/L. For `COc1ccc2cc(-c3ccsc3)c(=O)oc2c1`, the negative-log IC50 (pIC50) is 7.25 in data set [1] and 5.38 in data set [2]. In addition, in data set [3], the Ratio IC50 was more than 75.

Consider `COc1ccc2cc(-c3c[nH]c4ccccc34)c(=O)oc2c1`, for which the negative-log IC50 (pIC50) in data set [1] was 7.34; in data set [2], 5.01. Besides, the Ratio IC50 in data set [3] is more than 210.

For `COc1ccc2oc(=O)c(-c3ccsc3)cc2c1`, the pIC50 in data set [1] was 6.63. Also, in data set [3], the Ratio IC50 is more than 428. For the same molecule, in data set [4], the “inhibition (INH)” value is “Not Active”.

For the molecule `O=c1oc2ccccc2cc1-c1c[nH]c2ccccc12`, in data set [1], the pIC50 is 5.72. Moreover, the Ratio IC50 in data set [3] is more than 52. For the same molecule, the “inhibition (INH)” value in data set [4] was “Not Active”.

Consider `COc1ccc2oc(=O)c(-c3c[nH]c4ccccc34)cc2c1`, for which the “inhibition (INH)” value in data set [4] and in data set [5] was “Not Active” each time.

Turning to `COc1ccc2cc(-c3cccs3)c(=O)oc2c1`, the negative-log IC50 (pIC50) in data set [1] was 6.58. Also, the Ratio IC50 in data set [3] was more than 380. Also, the “inhibition (INH)” value in data set [4] is reported as “Not Active”.

Take `COc1cc(OC)c2cc(-c3c[nH]c4ccccc34)c(=O)oc2c1`: the “inhibition (INH)” value in data set [4] and in data set [5] was “Not Active” each time.

Consider `COc1cc(OC)c2cc(-c3ccsc3)c(=O)oc2c1`, for which the “inhibition (INH)” value in data set [4] and in data set [5] was “Not Active” throughout.

On to `O=c1oc2ccccc2cc1-c1cccs1`, for which the negative-log IC50 (pIC50) in data set [1] was 5.20. In addition, in data set [3], the Ratio IC50 is more than 15. Moreover, the “inhibition (INH)” value in data set [4] is on record as “Not Active”.

As for `COc1cc(OC)c2cc(-c3cccs3)c(=O)oc2c1`, the “inhibition (INH)” value in data set [4] and in data set [5] was “Not Active” in each case.

Consider `COc1ccc2oc(=O)c(-c3cccs3)cc2c1`, for which, in data set [1], the negative-log IC50 (pIC50) was 6.20. For the same molecule, the Ratio IC50 in data set [3] was more than 158. In addition, the “inhibition (INH)” value in data set [4] is reported as “Not Active”.

Consider `O=c1oc2ccccc2cc1-c1ccsc1`, for which the negative-log IC50 (pIC50) in data set [1] is 4.88. In addition, in data set [3], the Ratio IC50 is more than 7.5. The “inhibition (INH)” value in data set [4] is “Not Active”.
